Test results taken from ChEMBL document CHEMBL4052671, “Design, synthesis, and evaluation of DNA topoisomerase II-targeted nucleosides” (Bioorg Med Chem, 2017).
Active and inactive are the calls of the source. The calls are words filed in the database; no cut-off is given here.

Tests used:
[1] = target: T1, DNA topoisomerase 2-alpha (Homo sapiens, UniProt P11388); test: Inhibition of recombinant human DNA topoisomerase-2alpha assessed as decrease in relaxation of supercoiled pBR322 DNA at […] after 30 mins by ethidium bromide staining based agarose gel electrophoresis relative to control
T1 sequence (P11388 whole entry): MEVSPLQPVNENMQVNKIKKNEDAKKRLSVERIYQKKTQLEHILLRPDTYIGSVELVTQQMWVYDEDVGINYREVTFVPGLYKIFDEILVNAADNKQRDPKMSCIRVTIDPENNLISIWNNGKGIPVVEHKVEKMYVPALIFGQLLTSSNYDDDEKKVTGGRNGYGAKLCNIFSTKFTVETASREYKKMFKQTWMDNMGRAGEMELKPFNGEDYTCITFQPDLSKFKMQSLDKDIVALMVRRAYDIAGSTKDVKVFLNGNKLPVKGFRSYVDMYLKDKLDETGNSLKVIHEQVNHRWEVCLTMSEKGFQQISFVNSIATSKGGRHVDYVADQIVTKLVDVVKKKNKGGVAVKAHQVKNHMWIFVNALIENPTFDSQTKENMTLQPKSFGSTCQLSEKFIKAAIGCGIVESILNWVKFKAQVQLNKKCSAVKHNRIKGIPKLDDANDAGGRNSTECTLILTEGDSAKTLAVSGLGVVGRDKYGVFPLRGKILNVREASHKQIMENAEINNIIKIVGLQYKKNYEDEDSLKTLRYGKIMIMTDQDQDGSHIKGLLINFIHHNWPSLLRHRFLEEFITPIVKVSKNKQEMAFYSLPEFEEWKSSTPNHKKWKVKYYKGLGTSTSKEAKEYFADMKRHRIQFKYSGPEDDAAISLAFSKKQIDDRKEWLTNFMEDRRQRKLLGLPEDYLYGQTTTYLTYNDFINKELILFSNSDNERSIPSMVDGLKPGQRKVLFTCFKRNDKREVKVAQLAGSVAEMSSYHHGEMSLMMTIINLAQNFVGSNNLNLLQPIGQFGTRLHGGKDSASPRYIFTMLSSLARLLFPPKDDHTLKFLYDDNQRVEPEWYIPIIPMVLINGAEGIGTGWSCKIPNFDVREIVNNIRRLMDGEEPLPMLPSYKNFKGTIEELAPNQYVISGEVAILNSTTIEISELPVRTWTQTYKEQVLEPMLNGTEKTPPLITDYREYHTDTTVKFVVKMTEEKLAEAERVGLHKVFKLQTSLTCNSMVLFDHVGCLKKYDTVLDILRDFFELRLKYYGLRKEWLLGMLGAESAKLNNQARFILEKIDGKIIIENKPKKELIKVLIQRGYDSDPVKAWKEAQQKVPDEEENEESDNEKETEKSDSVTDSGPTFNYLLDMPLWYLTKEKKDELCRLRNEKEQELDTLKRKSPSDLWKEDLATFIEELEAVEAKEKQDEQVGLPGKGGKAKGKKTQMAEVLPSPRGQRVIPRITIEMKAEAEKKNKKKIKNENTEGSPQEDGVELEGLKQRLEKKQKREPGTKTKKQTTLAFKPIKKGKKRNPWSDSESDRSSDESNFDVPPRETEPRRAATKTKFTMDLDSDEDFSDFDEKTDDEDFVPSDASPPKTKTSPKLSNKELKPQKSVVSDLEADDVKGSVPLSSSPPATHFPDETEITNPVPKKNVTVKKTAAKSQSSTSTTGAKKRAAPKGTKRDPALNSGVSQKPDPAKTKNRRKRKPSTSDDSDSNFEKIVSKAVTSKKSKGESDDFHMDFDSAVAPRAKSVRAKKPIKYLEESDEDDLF
In short: (§1)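 Topo II relaxation of supercoiled pBR322 (198 ng) with 1 U enzyme, 50 mM Tris-HCl pH 8, 120 mM KCl, 10 mM MgCl2, 0.5 mM ATP, 0.5 mM DTT, drug in <10% DMSO; 37 °C for 30 min; products run on 1% agarose in TAE, ethidium-stained, scanned; supercoiled DNA area quantified.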

[2] = target: T1, DNA topoisomerase 2-alpha; test: Inhibition of recombinant human DNA topoisomerase-2alpha assessed as decrease in relaxation of supercoiled pBR322 DNA after 30 mins by ethidium bromide staining based agarose gel electrophoresis
[3] = target: T1, DNA topoisomerase 2-alpha; test: Inhibition of recombinant human DNA topoisomerase-2alpha assessed as decrease in relaxation of supercoiled pBR322 DNA at 200 uM after 30 mins by ethidium bromide staining based agarose gel electrophoresis relative to control; in short: as §1
[4] = Growth inhibition of human HBC4 cells incubated for 48 hrs by sulforhodamine B assay; format: functional; details: HBC4, 48 h
[5] = Growth inhibition of human BSY1 cells incubated for 48 hrs by sulforhodamine B assay; format: functional; details: BSY-1, 48 h
[6] = Growth inhibition of human HBC5 cells incubated for 48 hrs by sulforhodamine B assay; format: functional; details: HBC5, 48 h
MCF7 = test: Growth inhibition of human MCF7 cells incubated for 48 hrs by sulforhodamine B assay; format: functional; details: MCF7, 48 h
[7] = Growth inhibition of human […] incubated for 48 hrs by sulforhodamine B assay; format: functional
U-251 = test: Growth inhibition of human U251 cells incubated for 48 hrs by sulforhodamine B assay; format: functional; details: U-251, 48 h
SF-268 = test: Growth inhibition of human SF268 cells incubated for 48 hrs by sulforhodamine B assay; format: functional; details: SF-268, 48 h
SF-295 = test: Growth inhibition of human SF295 cells incubated for 48 hrs by sulforhodamine B assay; format: functional; details: SF-295, 48 h
SF-539 = test: Growth inhibition of human SF539 cells incubated for 48 hrs by sulforhodamine B assay; format: functional; details: SF-539, 48 h
SNB-75 = test: Growth inhibition of human SNB75 cells incubated for 48 hrs by sulforhodamine B assay; format: functional; details: SNB-75, 48 h
SNB-78 = test: Growth inhibition of human SNB78 cells incubated for 48 hrs by sulforhodamine B assay; format: functional; details: SNB-78, 48 h
HCC 2998 = test: Growth inhibition of human HCC2998 cells incubated for 48 hrs by sulforhodamine B assay; format: functional; details: HCC 2998, 48 h
KM12 = test: Growth inhibition of human KM12 cells incubated for 48 hrs by sulforhodamine B assay; format: functional; details: KM12, 48 h
HT-29 = test: Growth inhibition of human HT-29 cells incubated for 48 hrs by sulforhodamine B assay; format: functional; details: HT-29, 48 h
HCT-15 = test: Growth inhibition of human HCT15 cells incubated for 48 hrs by sulforhodamine B assay; format: functional; details: HCT-15, 48 h
HCT-116 = test: Growth inhibition of human HCT116 cells incubated for 48 hrs by sulforhodamine B assay; format: functional; details: HCT-116, 48 h
NCI-H23 = test: Growth inhibition of human NCI-H23 cells incubated for 48 hrs by sulforhodamine B assay; format: functional; details: NCI-H23, 48 h
NCI-H226 = test: Growth inhibition of human NCI-H226 cells incubated for 48 hrs by sulforhodamine B assay; format: functional; details: NCI-H226, 48 h
NCI-H522 = test: Growth inhibition of human NCI-H522 cells incubated for 48 hrs by sulforhodamine B assay; format: functional; details: NCI-H522, 48 h
NCI-H460 = test: Growth inhibition of human NCI-H460 cells incubated for 48 hrs by sulforhodamine B assay; format: functional; details: NCI-H460, 48 h
A549 = test: Growth inhibition of human A549 cells incubated for 48 hrs by sulforhodamine B assay; format: functional; details: A549, 48 h
DMS-273 = test: Growth inhibition of human DMS273 cells incubated for 48 hrs by sulforhodamine B assay; format: functional; details: DMS-273, 48 h
DMS-114 = test: Growth inhibition of human DMS114 cells incubated for 48 hrs by sulforhodamine B assay; format: functional; details: DMS-114, 48 h
LOX IMVI = test: Growth inhibition of human LOXIMVI cells incubated for 48 hrs by sulforhodamine B assay; format: functional
OVCAR-3 = test: Growth inhibition of human OVCAR3 cells incubated for 48 hrs by sulforhodamine B assay; format: functional; details: OVCAR-3, 48 h
OVCAR-4 = test: Growth inhibition of human OVCAR4 cells incubated for 48 hrs by sulforhodamine B assay; format: functional; details: OVCAR-4, 48 h
OVCAR-5 = test: Growth inhibition of human OVCAR5 cells incubated for 48 hrs by sulforhodamine B assay; format: functional; details: OVCAR-5, 48 h
OVCAR-8 = test: Growth inhibition of human OVCAR8 cells incubated for 48 hrs by sulforhodamine B assay; format: functional; details: OVCAR-8, 48 h
SK-OV-3 = test: Growth inhibition of human SKOV3 cells incubated for 48 hrs by sulforhodamine B assay; format: functional; details: SK-OV-3, 48 h
RXF 631 = test: Growth inhibition of human RXF631L cells incubated for 48 hrs by sulforhodamine B assay; format: functional; details: RXF 631, 48 h
ACHN = test: Growth inhibition of human ACHN cells incubated for 48 hrs by sulforhodamine B assay; format: functional
St-4 = test: Growth inhibition of human St-4 cells incubated for 48 hrs by sulforhodamine B assay; format: functional; details: St-4, 48 h
MKN-1 = test: Growth inhibition of human MKN1 cells incubated for 48 hrs by sulforhodamine B assay; format: functional; details: MKN-1, 48 h
MKN-7 = test: Growth inhibition of human MKN7 cells incubated for 48 hrs by sulforhodamine B assay; format: functional; details: MKN-7, 48 h
MKN-28 = test: Growth inhibition of human MKN28 cells incubated for 48 hrs by sulforhodamine B assay; format: functional; details: MKN-28, 48 h
MKN-45 = test: Growth inhibition of human MKN45 cells incubated for 48 hrs by sulforhodamine B assay; format: functional; details: MKN-45, 48 h
MKN-74 = test: Growth inhibition of human MKN74 cells incubated for 48 hrs by sulforhodamine B assay; format: functional; details: MKN-74, 48 h
DU-145 = test: Growth inhibition of human DU145 cells incubated for 48 hrs by sulforhodamine B assay; format: functional; details: DU-145, 48 h
PC-3 = test: Growth inhibition of human PC3 cells incubated for 48 hrs by sulforhodamine B assay; format: functional; details: PC-3, 48 h
[8] = target: T1, DNA topoisomerase 2-alpha; test: Inhibition of recombinant human DNA topoisomerase-2alpha assessed as decrease in relaxation of supercoiled pBR322 DNA at 100 uM after 30 mins by ethidium bromide staining based agarose gel electrophoresis; in short: as §1
[9] = target: DNA topoisomerase 1 (Homo sapiens) (UniProt P11387); test: Inhibition of human placenta DNA topoisomerase-1 assessed as decrease in relaxation of supercoiled pUC19 DNA at 200 uM after 30 mins by ethidium bromide staining based agarose gel electrophoresis
DNA topoisomerase 1 (Homo sapiens), sequence (P11387 whole entry): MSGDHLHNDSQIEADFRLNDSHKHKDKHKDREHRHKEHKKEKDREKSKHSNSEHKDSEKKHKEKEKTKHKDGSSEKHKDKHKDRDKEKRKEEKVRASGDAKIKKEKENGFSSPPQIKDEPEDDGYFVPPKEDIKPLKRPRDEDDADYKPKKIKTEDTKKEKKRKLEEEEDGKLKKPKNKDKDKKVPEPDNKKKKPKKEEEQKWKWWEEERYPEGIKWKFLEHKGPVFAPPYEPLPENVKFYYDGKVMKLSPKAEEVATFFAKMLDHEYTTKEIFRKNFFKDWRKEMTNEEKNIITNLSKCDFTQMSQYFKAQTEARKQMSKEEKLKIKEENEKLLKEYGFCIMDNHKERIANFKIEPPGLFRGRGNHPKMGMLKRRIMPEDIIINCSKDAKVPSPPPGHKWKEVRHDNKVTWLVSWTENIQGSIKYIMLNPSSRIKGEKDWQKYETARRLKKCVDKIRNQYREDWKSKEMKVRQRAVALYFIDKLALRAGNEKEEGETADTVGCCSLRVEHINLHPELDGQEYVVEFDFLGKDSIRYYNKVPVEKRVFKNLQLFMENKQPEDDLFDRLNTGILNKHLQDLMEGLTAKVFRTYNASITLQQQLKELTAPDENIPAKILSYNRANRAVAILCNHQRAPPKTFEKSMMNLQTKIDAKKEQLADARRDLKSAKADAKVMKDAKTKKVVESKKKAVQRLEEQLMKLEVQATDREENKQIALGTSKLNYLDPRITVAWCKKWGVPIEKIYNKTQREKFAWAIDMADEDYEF

[10] = target: T1, DNA topoisomerase 2-alpha; test: Poison activity at recombinant human DNA topoisomerase-2alpha assessed as linear DNA formation using supercoiled pBR322 DNA as substrate at 200 uM after 30 mins by ethidium bromide staining based agarose gel electrophoresis
In short: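 Cleavage reactions: 200 ng pBR322, 6 U topo II, 30 mM Tris-HCl pH 7.6, 60 mM NaCl, 8 mM MgCl2, 3 mM ATP, 15 mM mercaptoethanol, drug in 10% DMSO; 37 °C, 30 min; SDS/proteinase K 60 min, 37 °C; 1% agarose in TBE with 0.1% SDS and ethidium bromide; linear DNA scored.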

COc1ccc(C[C@H]2C[C@@H](n3cc(C)c(=O)[nH]c3=O)O[C@@H]2CO)cc1OC
inhibition [1]: inactive

COc1ccc(C2([C@H]3CC(=O)O[C@@H]3CO)SCCCS2)cc1OC
IC50 [2]: > 200 µM | inhibition [1]: 19.8%

COc1ccc(C2([C@H]3CC(=O)O[C@@H]3CO[Si](C)(C)C(C)(C)C)SCCCS2)cc1OC
IC50 [2]: 55.7 µM

Cc1cn([C@H]2C[C@H](CC3=CC(=O)C(=O)C=C3)[C@@H](CO[Si](C)(C)C(C)(C)C)O2)c(=O)[nH]c1=O
IC50 [2]: 2.43 µM

COc1ccc(C[C@H]2CC(=O)O[C@@H]2CO[Si](C)(C)C(C)(C)C)cc1OC
IC50 [2]: 137 µM

COc1ccc(C[C@H]2C[C@H](n3cc(C)c(=O)[nH]c3=O)O[C@@H]2CO[Si](C)(C)C(C)(C)C)cc1OC
IC50 [2]: 99.1 µM

COc1ccc(C[C@H]2C[C@@H](n3cc(C)c(=O)[nH]c3=O)O[C@@H]2CO[Si](C)(C)C(C)(C)C)cc1OC
IC50 [2]: 89.2 µM

COc1ccc(C[C@H]2C[C@H](n3cc(C)c(=O)[nH]c3=O)O[C@@H]2CO)cc1OC
IC50 [2]: > 200 µM | inhibition [1]: 23.7% | inhibition [3]: inactive

COc1ccc(C2([C@H]3C[C@@H](n4cc(C)c(=O)[nH]c4=O)O[C@@H]3CO[Si](C)(C)C(C)(C)C)SCCCS2)cc1OC
IC50 [2]: 18.5 µM | GI50 [4]: 5.01 µM | GI50 [5]: 3.31 µM | GI50 [6]: 5.75 µM | GI50 (MCF7): 4.37 µM | GI50 [7]: 11 µM | GI50 (U-251): 7.41 µM | GI50 (SF-268): 12.9 µM | GI50 (SF-295): 8.32 µM | GI50 (SF-539): 14.1 µM | GI50 (SNB-75): 17 µM | GI50 (SNB-78): 12.9 µM | GI50 (HCC 2998): 12.9 µM | GI50 (KM12): 11 µM | GI50 (HT-29): 6.17 µM | GI50 (HCT-15): 9.12 µM | GI50 (HCT-116): 5.75 µM | GI50 (NCI-H23): 11 µM | GI50 (NCI-H226): 3.39 µM | GI50 (NCI-H522): 5.62 µM | GI50 (NCI-H460): 5.62 µM | GI50 (A549): 5.37 µM | GI50 (DMS-273): 4.57 µM | GI50 (DMS-114): 5.62 µM | GI50 (LOX IMVI): 8.13 µM | GI50 (OVCAR-3): 11 µM | GI50 (OVCAR-4): 4.9 µM | GI50 (OVCAR-5): 12.9 µM | GI50 (OVCAR-8): 8.32 µM | GI50 (SK-OV-3): 17 µM | GI50 (RXF 631): 17 µM | GI50 (ACHN): 6.76 µM | GI50 (St-4): 12 µM | GI50 (MKN-1): 5.01 µM | GI50 (MKN-7): 3.02 µM | GI50 (MKN-28): 4.9 µM | GI50 (MKN-45): 8.32 µM | GI50 (MKN-74): 4.27 µM | GI50 (DU-145): 12 µM | GI50 (PC-3): 3.63 µM

Cc1cn([C@H]2C[C@H](Cc3ccc(O)c(O)c3)[C@@H](CO[Si](C)(C)C(C)(C)C)O2)c(=O)[nH]c1=O
IC50 [2]: 35.2 µM

Cc1cn([C@H]2C[C@H](Cc3ccc(O)c(O)c3)[C@@H](CO)O2)c(=O)[nH]c1=O
IC50 [2]: 176 µM | inhibition [2]: Dose-dependent effect | inhibition [8]: inactive | inhibition [9]: inactive | Activity [10]: inactive

COc1ccc(C2([C@H]3C[C@H](n4cc(C)c(=O)[nH]c4=O)O[C@@H]3CO[Si](C)(C)C(C)(C)C)SCCCS2)cc1OC
IC50 [2]: 8.1 µM | inhibition [9]: inactive | GI50 [4]: 3.8 µM | GI50 [5]: 1.82 µM | GI50 [6]: 2.51 µM | GI50 (MCF7): 3.31 µM | GI50 [7]: 3.47 µM | GI50 (U-251): 3.8 µM | GI50 (SF-268): 6.46 µM | GI50 (SF-295): 3.72 µM | GI50 (SF-539): 2.19 µM | GI50 (SNB-75): 10 µM | GI50 (SNB-78): 5.5 µM | GI50 (HCC 2998): 3.31 µM | GI50 (KM12): 4.07 µM | GI50 (HT-29): 3.89 µM | GI50 (HCT-15): 4.07 µM | GI50 (HCT-116): 3.63 µM | GI50 (NCI-H23): 3.72 µM | GI50 (NCI-H226): 2 µM | GI50 (NCI-H522): 2.69 µM | GI50 (NCI-H460): 3.63 µM | GI50 (A549): 4.68 µM | GI50 (DMS-273): 3.8 µM | GI50 (DMS-114): 3.31 µM | GI50 (LOX IMVI): 3.24 µM | GI50 (OVCAR-3): 3.72 µM | GI50 (OVCAR-4): 2.88 µM | GI50 (OVCAR-5): 2.88 µM | GI50 (OVCAR-8): 3.89 µM | GI50 (SK-OV-3): 5.25 µM | GI50 (RXF 631): 4.57 µM | GI50 (ACHN): 2.51 µM | GI50 (St-4): 4.47 µM | GI50 (MKN-1): 2.29 µM | GI50 (MKN-7): 2.29 µM | GI50 (MKN-28): 3.31 µM | GI50 (MKN-45): 3.31 µM | GI50 (MKN-74): 3.24 µM | GI50 (DU-145): 3.72 µM | GI50 (PC-3): 2.29 µM

COc1ccc(C[C@H]2CC(=O)O[C@@H]2CO)cc1OC
inhibition [1]: inactive

COc1cc([C@@H]2c3cc4c(cc3[C@@H](O[C@@H]3O[C@@H]5CO[C@@H](C)O[C@H]5[C@H](O)[C@H]3O)[C@H]3COC(=O)[C@H]23)OCO4)cc(OC)c1O
Activity [10]: Active

COc1ccc(C2([C@H]3C[C@H](n4cc(C)c(=O)[nH]c4=O)O[C@@H]3CO)SCCCS2)cc1OC
IC50 [2]: 64.5 µM
